Laboratory results as given in ChEMBL document CHEMBL3244412, “Benzopyrones. 14. Synthesis and antiallergic properties of some N-tetrazolylcarboxamides and related compounds” (1978).
≈ marks a conversion by molar mass, not a printed value.

Experiments:
[1] = species on record: Homo sapiens; assay: Antianaphylactic activity in human lung fragments assessed as inhibition of sheep anti-human IgE-induced histamine release at 18 ug/ml treated 10 mins prior to sheep anti-human IgE-challenge measured after 15 mins by superfusion assay relative to control; assay type: functional
In short: (§1)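 Human lung fragments in Tyrode's solution were incubated with the compound for 10 min, then challenged with sheep anti-human IgE and centrifuged for 15 min after challenge. Free and residual histamine were measured by superfusion bioassay on atropine-treated guinea pig ileum. % release and % inhibition were calculated from net release. Values are means of three experiments, each in duplicate.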

[2] = species on record: Homo sapiens; assay: Antianaphylactic activity in human lung fragments assessed as inhibition of sheep anti-human IgE-induced histamine release at 180 ug/ml treated 10 mins prior to sheep anti-human IgE-challenge measured after 15 mins by superfusion assay relative to control; assay type: functional; in short: as §1
[3] = species on record: Homo sapiens; assay: Antianaphylactic activity in human lung fragments assessed as inhibition of sheep anti-human IgE-induced histamine release treated 10 mins prior to sheep anti-human IgE-challenge measured after 15 mins by superfusion assay; assay type: functional; in short: as §1
[4] = Antianaphylactic activity in rat mast cells assessed as inhibition of DNP-ovalbumin-induced histamine release after 15 mins by superfusion assay; assay type: functional; details: Mast cell, 0.25 h, read-out: ED50 (the source's name)
In short: (§2)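 Peritoneal and pleural cells from male albino rats were washed, sensitized with 1:10 rat reaginic anti-DNP-ovalbumin serum for 2 h at 37 °C, and resuspended at 1.2-1.7 × 10⁵ mast cells/mL. Compound and DNP-ovalbumin were added together and incubated for 15 min at 37 °C. Supernatant (free) and lysed-cell (residual) histamine were assayed by guinea pig ileum superfusion bioassay. Inhibition of net histamine release was used to derive EC50 from dose ranging against the reference compound.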

[5] = Antianaphylactic activity in rat mast cells assessed as inhibition of DNP-ovalbumin-induced histamine release after 15 mins by superfusion assay relative to 4-oxo-N-(5-tetrazolyl)-4H-l-benzopyran-2-carboxamide; assay type: functional, Mast cell; in short: as §2
[6] = test system: Rattus norvegicus; assay: Antiallergic activity in rat assessed as inhibition of DNP-ovalbumin-induced passive cutaneous anaphylaxis at 1 mg/kg, iv after 30 mins relative to control; assay type: functional; details: Rattus norvegicus, iv, 0.5 h
In short: (§3)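 Female albino rats (groups of four) were shaved and sensitized by dorsal intradermal injection of 0.1 mL diluted rat reaginic anti-DNP-ovalbumin serum, raised with Bordetella pertussis adjuvant. After 48 h they were challenged iv with 2 mg DNP-ovalbumin in 0.5 mL 1% Evans blue/saline, with the compound given iv in aqueous solution at the same time. After 30 min, skin weals were scored visually on a 5-point scale; % inhibition was taken versus vehicle controls.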

[7] = test system: Rattus norvegicus; assay: Antiallergic activity in iv dosed rat assessed as inhibition of DNP-ovalbumin-induced passive cutaneous anaphylaxis after 30 mins; assay type: functional; details: 0.5 h; in short: as §3
[8] = test system: Rattus norvegicus; assay: Antiallergic activity in po dosed rat assessed as inhibition of DNP-ovalbumin-induced passive cutaneous anaphylaxis administered 10 mins prior to DNP-ovalbumin-challenge; assay type: functional
In short: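 This rat passive cutaneous anaphylaxis model used reaginic anti-DNP-ovalbumin serum given intradermally, iv DNP-ovalbumin with Evans blue 48 h later, and weal scoring. Rats were starved overnight and dosed orally with the compound in aqueous solution 10 min before iv antigen challenge. ED50 was calculated with 95% confidence limits, assuming a log-linear dose response.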

[9] = species on record: Homo sapiens; assay: Antianaphylactic activity in human lung fragments assessed as inhibition of sheep anti-human IgE-induced histamine release at 0.18 ug/ml treated 10 mins prior to sheep anti-human IgE-challenge measured after 15 mins by superfusion assay relative to control; assay type: functional; in short: as §1
[10] = species on record: Homo sapiens; assay: Antianaphylactic activity in human lung fragments assessed as inhibition of sheep anti-human IgE-induced histamine release at 1.8 ug/ml treated 10 mins prior to sheep anti-human IgE-challenge measured after 15 mins by superfusion assay relative to control; assay type: functional; in short: as §1

EC50 [4]: 0.08 µg/mL (≈ 0.311 µM)
SMILES: O=C(Nc1nnn[nH]1)c1cc(=O)c2ccccc2o1
inhibition [1]: 43.3% | inhibition [2]: 61.6% | inhibition [3]: Dose-dependent effect | fold change (potency relative to reference compound) [5]: 1 | inhibition in vivo at 1 mg/kg [6]: 100% | ED50 [7]: 0.037 mg/kg | ED50 [8]: 21 mg/kg | inhibition [9]: 5% | inhibition [10]: 46.4%
